Source: publication PMC2193294 (The Journal of Experimental Medicine, 2001)

Tests used:
[1] = tested on: vWF; test: Formation of new thiols in vWF; format: biochemical, human
[2] = tested on: vWF; test: vWF reductase activity: collagen binding activity / vWF antigen ratio in vitro; format: biochemical, human
Method in brief: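 Plasma from a TTP patient (plasmapheresis; centrifuged 2,000 g, 20 min, 4°C) was used at 10 μl with 90 μl Hepes-buffered saline containing 1 mM CaCl2. The buffer held purified human platelet TSP-1 (0.001–100 μg/ml; purified in 0.1 or 2 mM CaCl2 buffers, quantified by A280) or HMEC-1 conditioned medium. Incubation was 1 or 24 h at 37°C. Aliquots were diluted 10-fold and assayed for collagen binding and vWF antigen, giving a ratio. Triplicates, mean and SD.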

[3] = tested on: vWF; conditions: cited from earlier work
[4] = tested on: vWF; test: Binding of TSP-1 to vWF; parameters: species or system human
Method in brief: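 vWF (5 μg/ml in 0.1 M NaHCO3, pH 8.3) adsorbed to wells overnight at 4°C, then blocked with 2% BSA in HBS (90 min, 37°C). Control wells were BSA-blocked only, with 10 μg/ml TSP-1. TSP-1 (0–10 μg/ml) in Hepes/NaCl/1 mM CaCl2/1 mM MgCl2, pH 7.4, with 0, 5 or 20 mM NEM, 30 min RT with shaking. Wells washed with 1 M NaCl buffer. Detection: anti-TSP-1 mAb HB8432 (10 μg/ml), then peroxidase anti-mouse (1:1,000). Triplicates, mean and SD.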

[5] = cited from earlier work
[6] = tested on: activated platelets; conditions: cited from earlier work
[7] = tested on: collagen; conditions: cited from earlier work
[8] = Plasma concentration of human TSP-1 in mice after injection; format: in vivo; conditions: Balb c mice, 1 mg/kg i.p., 24 h after injection, TSP-1 ELISA
Method in brief: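 Balb c mice (7–9 wk; 2 male, 2 female per group) received purified human platelet TSP-1 at 1 mg/kg as a 0.1 ml i.p. injection. EDTA blood was taken by cardiac puncture 24 h later. Human TSP-1 was measured by sandwich ELISA: HB8432 capture (5 μg/ml, pH 9.6, overnight at 4°C), BSA block, diluted plasma 30 min RT, biotin-HB8432 (5 μg/ml), then StreptABComplex/HRP (1:100). Standards were TSP-1-depleted plasma spiked with platelet TSP-1; the assay was linear over 1–100 ng/ml.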

[9] = tested on: plasma vWF; test: Reduction in average multimer size of plasma vWF in mice; format: in vivo; conditions: Balb c mice, 1 mg/kg i.p., 24 h, P < 0.05
Method in brief: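 Balb c mice aged 7–9 wk, n = 4 per group with 2 male and 2 female each, were given buffer vehicle or purified human platelet TSP-1 at 1 mg/kg as a 0.1 ml i.p. injection. After 24 h, EDTA plasma was collected by cardiac puncture. Plasma was assayed in triplicate for vWF collagen binding activity and vWF antigen, using anti-rat vWF polyclonal antibodies. Multimer size was expressed as the collagen binding/antigen ratio.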

[10] = tested on: vWF; format: biochemical, human
[11] = tested on: platelet aggregation; conditions: high fluid shear; cited from earlier work

O=C(O)CN(CCN(CC(=O)O)CC(=O)O)CC(=O)O [EDTA, reference compound]
effect of EDTA on TSP-1–facilitated formation of free thiols in vWF ([1]; not shown): ablated TSP-1–facilitated formation of free thiols in vWF | effect of EDTA (chelation of Ca2+) on vWF reductase activity of TSP-1 ([2]; not shown): ablated the vWF reductase activity of TSP-1 | effect of EDTA on vWF reductase activity in endothelial cell–conditioned medium [3]: inhibited

CCN1C(=O)C=CC1=O [NEM, N-ethylmaleimide, reference compound]
TSP-1/vWF complex formation vs NEM concentration ([4]; NEM 0, 5, 20 mM, 30 min, room temperature): Complex formation increased with increasing NEM concentration

large vWF multimers: large multimers of von Willebrand factor
ristocetin cofactor activity per unit antigen vs small multimers [5]: considerably higher | affinity for activated platelets vs monomeric fragments [6]: ~100 fold | affinity for activated platelets vs small multimers [6]: up to 10 fold

multimeric vWF: multimeric von Willebrand factor
collagen binding affinity vs monomeric vWF fragments [7]: ~100 fold

thrombospondin-1 [TSP-1]
dependence of MPB incorporation on TSP-1 concentration ([1]; TSP-1 0.01 to 100 μg/ml, 60 min, 37°C): the incorporation increased with increasing TSP-1 concentration | formation of new thiols in vWF (MPB incorporation) ([1]; purified human vWF 2 μg/ml, 60 min, 37°C, TSP-1 0.01 to 100 μg/ml or HMEC-1–conditioned medium, MPB 100 μM): resulted in incorporation of MPB into vWF | concentration of human TSP-1 in mouse plasma [8]: ~1000 ng/mL | dependence of TSP-1–mediated reduction in vWF multimer size ([2]; TTP1 plasma, TSP-1 0.001 to 100 μg/ml, 1 or 24 h, 37°C): concentration and time dependent | vWF reducing activity of three different preparations of platelet TSP-1 ([2]; not shown): had the same vWF reducing activity | optimal TSP-1 concentration for reduction of vWF in 1 h ([2]; purified TSP-1, ∼1 μg/ml plasma vWF, 1 h): ~0.1 µg/mL | optimal TSP-1 concentration for reduction of vWF in 24 h ([2]; purified TSP-1, ∼1 μg/ml plasma vWF, 24 h): ~0.01 µg/mL | binding of TSP-1 to wells not coated with vWF ([4]; 10 μg/ml TSP-1, BSA-blocked wells): no binding | average multimer size of plasma vWF vs buffer vehicle [9]: significantly lower | average multimer size of plasma vWF ([10]; TSP-1 added to TTP2 and TTP3 patient plasmas (not shown)): reduced the average multimer size of the plasma vWF | very large vWF multimers ([10]; TTP1 patient plasma, 1 h, 37°C, 1% agarose gel): the very large multimers were lost

unusually large vWF multimers: unusually large vWF multimers secreted by endothelial cells
induction of platelet aggregation vs largest plasma forms [11]: more effective
